Source: PubChem (several laboratories)
Sampled rows, rich in hits. Any-hit rate of the full collection: about 2.1%.
B2AR ag – human beta-2 adrenergic receptor agonism by FAP; P07550; Am2.2-beta2AR cells, FAP receptor internalization, flow cytometry; response, % (concentration not given with the values); hit rate 0.43% among 340,000; AID 504454;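 active = response above a set limit, near 3 SD of response in nonfluorescent compounds, cut at about 42% in these data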
Target sequence (P07550 whole entry, looked up): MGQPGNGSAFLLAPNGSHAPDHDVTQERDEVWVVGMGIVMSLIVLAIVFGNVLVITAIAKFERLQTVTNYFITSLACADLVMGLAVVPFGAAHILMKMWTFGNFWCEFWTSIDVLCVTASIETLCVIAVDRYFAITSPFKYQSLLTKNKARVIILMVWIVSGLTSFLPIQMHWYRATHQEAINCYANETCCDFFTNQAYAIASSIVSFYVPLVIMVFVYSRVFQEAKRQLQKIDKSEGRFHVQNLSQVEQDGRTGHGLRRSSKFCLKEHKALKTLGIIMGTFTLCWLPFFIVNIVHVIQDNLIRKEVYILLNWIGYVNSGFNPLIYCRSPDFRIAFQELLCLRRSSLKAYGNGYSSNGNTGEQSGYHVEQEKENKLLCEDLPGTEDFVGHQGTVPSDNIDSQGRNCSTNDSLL
Cardio protect – myocardial damage modulation in H9c2 cells | H9c2 cardiomyocytes, H2O2 injury protection, ATPLite, 2 h | AID 588492 | hit rate 0.63% among 360,000 | protection from H2O2 cell death, % at 20 µM;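 active = compounds giving at least 50% protection of heart cells from peroxide-induced death in the single-dose screen, raw or plate-pattern-corrected value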;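 also: 0% = DMSO wells with peroxide and 100% = DMSO wells without peroxide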
PfGluPho inh – PfG6PD (Plasmodium falciparum) enzyme inhibition; hit rate 0.78% among 350,000; PfGluPho enzyme, NADPH resazurin-diaphorase fluorescence; inhibition, % at 20 µM; AID 504690;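 active = inhibition reaching at least a set limit at 20 µM in the primary screen, cut at about 59% in these data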;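 also: 0% = DMSO wells with substrate and 100% = DMSO wells lacking glucose-6-phosphate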
aDG glyco up – alpha-DG glycosylation activation. Pro5-aDG cells, alpha-DG glycosylation AlphaScreen (IIH6); 0% Pro5, 100% B10-LARGE cell signal. hit rate 0.22% among 360,000. activation, % at 10 µM. AID 624168;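 active = activation of at least 8% versus controls, or a plate z-score of at least 8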;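 also: Pro5 are CHO cells carrying HIG-tagged alpha-DG that lacks glycosylation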
HKDC1 inh – inhibitors of human hexokinase HKDC1; Q2TB90; recombinant HKDC1, G6PDH/diaphorase resazurin coupled fluorescence; inhibition, % at 20 µM; hit rate 0.16% among 340,000; AID 493160;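 active = inhibition above about 35% when tested at 20 µM, limit read from the data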;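 also: plate controls were DMSO wells with enzyme for no effect and DMSO wells lacking enzyme for full effect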
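Test system: recombinant HKDC1 (HK5) hexokinase enzyme, produced in-house / Doses: 20 µM test compound, 1% DMSO / Timing: 90 min, room temperature / Detection: G6PDH/diaphorase-coupled fluorescence, 1 mM NADP, 100 µM resazurin, 525/613 nm / Control set: DMSO wells with and without enzyme mix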
UCH37 inh – blocks the human deubiquitinase UCH37; purified proteasome/UCH37, Ub-AMC cleavage fluorescence; Q9Y5K5; hit rate 0.33% among 330,000; inhibition, % (no concentration beside the values);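 active = mean inhibition over replicate wells above about 20%, limit read from the data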;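 also: 0% = compound-free wells with enzyme and 100% = wells lacking proteasome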
Target sequence (Q9Y5K5 whole entry, looked up): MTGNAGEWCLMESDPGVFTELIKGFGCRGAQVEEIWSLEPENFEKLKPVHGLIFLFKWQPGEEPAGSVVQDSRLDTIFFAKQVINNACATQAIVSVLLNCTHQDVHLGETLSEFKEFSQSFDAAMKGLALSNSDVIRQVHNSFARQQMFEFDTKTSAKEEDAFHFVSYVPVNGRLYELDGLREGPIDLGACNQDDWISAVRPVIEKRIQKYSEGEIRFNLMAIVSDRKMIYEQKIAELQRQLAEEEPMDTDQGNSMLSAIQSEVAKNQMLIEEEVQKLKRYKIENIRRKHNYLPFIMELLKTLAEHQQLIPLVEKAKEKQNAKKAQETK
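assay system = human UCH37 enzyme supplied as purified proteasome complex | amount = proteasome at 0.15 nM in the dispensed enzyme solution | schedule = 30 min compound-proteasome preincubation then 25 min substrate reaction, room temperature | measured by = fluorescence, ex 355 nm, em 460 nm | benchmarks = no-proteasome wells (full inhibition) and compound-free wells (no inhibition)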
PfGluPho conf – confirmation of Plasmodium falciparum G6PD inhibitors. hit rate 34% among 2,400. AID 504753. recombinant PfGluPho, NADPH-diaphorase-resazurin fluorescence. inhibition, % at 20 µM. shares compounds with PfGluPho inh;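 active = inhibition of at least 50% at 20 µM in any single replicate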;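 also: 0% = DMSO with substrate and 100% = DMSO lacking glucose-6-phosphate substrate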
Diaph ctr 10uM – diaphorase inhibition or oxidation at 10 uM NADPH. shares compounds with PfGluPho inh. inhibition, % at 20 µM. hit rate 39% among 820. diaphorase-coupled resazurin reduction, fluorescence, NADPH 10 uM. AID 504862;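 active = average inhibition reaching 50% or more with the compound at 20 µM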;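 also: resorufin red fluorescence formed as diaphorase reduces resazurin using NADPH; 0% = DMSO with enzyme and 100% = DMSO without enzyme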
Diaphorase 30uM – inhibits diaphorase or oxidizes, flagging false PfG6PD hits. shares compounds with PfGluPho inh. Diaphorase/resazurin coupled assay, resorufin fluorescence, 30 uM NADPH. inhibition, % at 20 µM. hit rate 29% among 820;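 active = inhibition averaging 50% or more, tested at 20 µM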;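 also: 0% = DMSO with enzyme and 100% = DMSO wells lacking diaphorase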
* = called active by the depositor.

Cc1ccc(C(=O)c2coc3ccc(O)c(Cl)c23)cc1 was read as B2AR ag 3.6, Cardio protect 2.1, PfGluPho inh 62.8*, aDG glyco up 0.3, HKDC1 inh 5.3, UCH37 inh 3.1 and PfGluPho conf 27.0.
Screening O=C(CSc1ccc(-c2cccnc2)nn1)N1CCCc2ccccc21 returned UCH37 inh 3.3.
Screening CC(C)OCCCN1C=C2C(=O)C(C)(OC(=O)CCc3ccccc3)C(=O)C=C2C=C1c1ccc(C#N)cc1 (stereo not given) returned PfGluPho inh 81.2*, HKDC1 inh 28.6, UCH37 inh 4.0 and PfGluPho conf 26.7.
Screening CC1(C)Cc2c(c(N3CCOCC3)nc3sc(C(=O)N4CCCCC4)c(N)c23)CO1 returned B2AR ag -9.4, Cardio protect 11.9, PfGluPho inh 68.3*, aDG glyco up -0.3, HKDC1 inh 7.3, UCH37 inh -118.7 and PfGluPho conf 15.1.
For CC1=CC(=O)C(C(C)C)=C/C1=N/OC(=O)c1cccc([N+](=O)[O-])c1 the results were B2AR ag 1.1, Cardio protect -2.8, PfGluPho inh 25.0, aDG glyco up 0.2 and HKDC1 inh -3.0.
For Cc1c(O)ccc(C=NNc2nc(-c3cccnc3)nc3ccccc23)c1O the results were UCH37 inh 2.3.
For O=c1c2ccccc2nc(-c2ccccc2Cl)n1O the results were B2AR ag -0.3, Cardio protect -0.4, PfGluPho inh -10.1, aDG glyco up 0.0, HKDC1 inh -5.1 and UCH37 inh -2.0.
Screening CCC(Cc1ccccc1)=NNC(=O)c1cc([N+](=O)[O-])cc([N+](=O)[O-])c1 returned UCH37 inh 1.3.
Screening CN(c1ccccc1)S(=O)(=O)c1ccc(NC(=O)c2ccccc2)cc1 returned B2AR ag 2.9, Cardio protect -0.1, PfGluPho inh 18.5, aDG glyco up -0.2, HKDC1 inh -0.2 and UCH37 inh -0.5.
Screening Cc1cc(-c2csc(N)n2)c(C)n1C returned B2AR ag 3.0, Cardio protect -4.7, PfGluPho inh 64.1*, aDG glyco up 0.3, HKDC1 inh -1.6, UCH37 inh -1.3 and PfGluPho conf -6.7.
CN(C)C=NS(=O)(=O)c1ccc(Cl)c(Cl)c1 was read as UCH37 inh 0.4.
`COc1cc(C(Nc2ccccn2)c2ccc3ccc(C)nc3c2O)cc(OC)c1O` (stereo not given) gave B2AR ag 40.4, Cardio protect -1.0, PfGluPho inh 58.6, aDG glyco up -0.1, HKDC1 inh 8.1 and UCH37 inh 2.5.
COc1ccc(OC)c(/C=N/NC(=O)CNC(=O)c2cccc3ccccc23)c1 was read as B2AR ag 7.6, Cardio protect 5.5, PfGluPho inh 98.7*, aDG glyco up -0.4, HKDC1 inh -0.6, PfGluPho conf 73.9*, Diaph ctr 10uM 63.4* and Diaphorase 30uM 61.7*.
Screening COc1ccccc1NS(=O)(=O)c1cccc(C(=O)NN=C(C)c2ccncc2)c1 returned UCH37 inh 3.9.
Nc1c(O)cccc1C(=O)O was read as B2AR ag -10.9, Cardio protect -0.2, PfGluPho inh 107.6*, aDG glyco up 0.1, HKDC1 inh 21.0, UCH37 inh -18.7, PfGluPho conf 80.4*, Diaph ctr 10uM 0.0 and Diaphorase 30uM 0.3.
Screening CCOC(=O)c1sc(NC(=O)c2ccncc2)c(C#N)c1C returned B2AR ag 13.8, Cardio protect -27.1, PfGluPho inh 77.8*, aDG glyco up 0.2, HKDC1 inh -14.7, UCH37 inh 9.1 and PfGluPho conf 45.2.
Screening CCN(CC)C(=O)c1c(C)[nH]c(=S)c(C#N)c1-c1ccco1 returned B2AR ag -3.1, Cardio protect -11.6, PfGluPho inh 61.5*, aDG glyco up 0.0, HKDC1 inh -2.2, UCH37 inh 3.0, PfGluPho conf 50.6*, Diaph ctr 10uM 3.4 and Diaphorase 30uM -3.7.
COc1ccc(-n2c(C)cc(/C=N/Nc3nnc(C)n3N)c2C)cc1 was read as B2AR ag -5.2, Cardio protect -20.6, PfGluPho inh 65.9*, aDG glyco up 1.8, HKDC1 inh 3.5 and PfGluPho conf 44.0.
For Cc1cc(C)c2c(=O)n(CC(=O)N3CCC(N4CCCCC4)CC3)sc2n1 the results were B2AR ag -4.3, Cardio protect 17.2, PfGluPho inh 80.2*, aDG glyco up -0.1, HKDC1 inh -7.9, UCH37 inh 4.2, PfGluPho conf 62.7*, Diaph ctr 10uM -2.1 and Diaphorase 30uM 1.8.
Screening O=S(=O)(Nc1cc(Sc2cccc3cccnc23)c(O)c2ccccc12)c1ccc(F)cc1 returned PfGluPho inh 98.4*, HKDC1 inh 27.7, UCH37 inh 7.3, PfGluPho conf 84.8*, Diaph ctr 10uM 22.3 and Diaphorase 30uM 15.9.
CC(=O)OCCCNc1cc(Sc2ccc(C)cc2)c2nonc2c1[N+](=O)[O-] was read as B2AR ag 8.7, Cardio protect 15.0, PfGluPho inh 17.2, aDG glyco up -0.1, HKDC1 inh 2.7 and UCH37 inh 12.7.
Cc1ccc(C=Nn2c(C)n[nH]c2=S)o1 was read as UCH37 inh 7.9.
N#CCC(=O)NN=Cc1ccccc1OC/C=C/c1ccccc1 was read as UCH37 inh 1.1.
Screening CCOc1cc(/C=C2\CN(CC)C/C(=C\c3ccc(O)c(OCC)c3)C2=O)ccc1O returned B2AR ag 29.2, Cardio protect 23.7, PfGluPho inh 12.2, aDG glyco up -0.2, HKDC1 inh 15.3 and UCH37 inh -2.5.
O=C(COc1ccccc1F)OCC(=O)c1ccc([N+](=O)[O-])cc1 was read as B2AR ag 21.1, Cardio protect 0.4, PfGluPho inh 88.1*, aDG glyco up 0.2, HKDC1 inh -5.0, UCH37 inh 2.7, PfGluPho conf 51.9*, Diaph ctr 10uM 19.1 and Diaphorase 30uM -1.4.
